Screening data as filed in PubChem.
RGS8-Gao reg – regulators of human RGS8-Galphao interaction; P09471; multiplexed bead flow cytometry, RGS8-Galphao binding; actives lie on both sides; response (percent of control binding), % at 10 µM; hit rate 0.34% among 220,000; AID 1423; in the data active means response below about 60% or above about 140%; inactive means in between;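 further: Galphao activated as the GDP aluminium fluoride complex binding bead-coupled RGS8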
ABCG2 block – inhibitors of human ABCG2 transporter, ABCB1 counter-screen. Q9UNQ0. IgMXP3 cells, JC-1 efflux, flow cytometry. inhibition, % at 6.6 µM. hit rate 0.1% among 190,000. AID 1325;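 active means inhibition above 80%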;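 further: 0% = DMSO and 100% = nicardipine control wells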
Target sequence (Q9UNQ0 whole entry, looked up): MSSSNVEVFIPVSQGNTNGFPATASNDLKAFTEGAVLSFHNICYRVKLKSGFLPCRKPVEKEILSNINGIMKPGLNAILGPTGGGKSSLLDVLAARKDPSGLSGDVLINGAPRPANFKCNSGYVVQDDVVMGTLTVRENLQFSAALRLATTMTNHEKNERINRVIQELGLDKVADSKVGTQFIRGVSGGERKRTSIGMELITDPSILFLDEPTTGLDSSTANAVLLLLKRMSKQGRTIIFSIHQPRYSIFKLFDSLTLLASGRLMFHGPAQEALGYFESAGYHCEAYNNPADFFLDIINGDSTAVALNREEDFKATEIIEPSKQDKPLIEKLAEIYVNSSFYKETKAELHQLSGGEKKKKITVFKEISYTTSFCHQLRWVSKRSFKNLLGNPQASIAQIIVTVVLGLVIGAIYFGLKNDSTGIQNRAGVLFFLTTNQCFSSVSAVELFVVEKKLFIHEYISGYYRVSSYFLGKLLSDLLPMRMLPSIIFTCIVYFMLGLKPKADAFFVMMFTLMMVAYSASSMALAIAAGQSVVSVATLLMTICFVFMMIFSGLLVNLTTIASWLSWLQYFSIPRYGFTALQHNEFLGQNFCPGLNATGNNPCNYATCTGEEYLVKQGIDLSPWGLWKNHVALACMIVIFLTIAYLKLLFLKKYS
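Test system: ABCG2 IgMXP3 and barcoded ABCB1 CCRF-Adr cell mix; Schedule: cells with compound and JC-1, 10 min at 25 °C, rotating, no wash; Technique: flow cytometry of retained JC-1 fluorescence; Measure: % inhibition of efflux relative to nicardipine and DMSO; Controls: nicardipine high and DMSO low controls.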
RGS16-Gao – RGS16-Galphao interaction regulator (human). bead-based flow cytometry RGS16-Galphao binding, fluorescence; actives lie on both sides. binding response (% of control), % at 10 µM. hit rate 0.38% among 220,000;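 further: Galphao activated by GDP with aluminum fluoride before binding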
ABCB1 inh – human ABCB1 inhibition, ABCG2 as counter-screen; CCRF-Adr cells, JC-1 efflux, flow cytometry; inhibition, % at 6.6 µM; hit rate 0.067% among 190,000; in the data active means inhibition above about 40%;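 further: 0% = vehicle and 100% = reference inhibitor; higher value means more JC-1 retained so stronger ABCB1 efflux block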
RGS4-Gao reg – human RGS4-Galphao interaction regulation; binding response (% of control), % at 10 µM; hit rate 0.33% among 220,000; Multiplexed bead flow cytometry, RGS4-Galphao binding; actives lie on both sides; P09471; AID 1415; in the data active means binding response below about 49% or above about 150%; inactive means in between;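 further: fluorescent Galphao activated with aluminum fluoride binding bead-coupled RGS4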
RGS7-Gao reg – modulates binding of RGS7 to human Galphao; binding response (% of control), % at 10 µM; Multiplexed bead flow cytometry; actives lie on both sides; hit rate 0.35% among 220,000; P09471; in the data active means binding response below about 49% or above about 150%; inconclusive means no clear call, values can overlap the other calls; inactive means in between;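 further: fluorescent Galphao held in activated GDP-AlF4 state binding bead-coupled RGS7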
RGS4-Gao HTS – RGS4-Galphao interaction regulator (human); RGS4–Galpha-o binding response, % at 10 µM; shares compounds with RGS16-Gao; multiplexed bead flow cytometry, RGS–Galpha-o binding; hit rate 99% among 1,600;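 further: fluorescently labeled Galpha-o bound to GDP with aluminium fluoride binding biotinylated RGS beads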
Biotin-avidin – biotin-avidin bead binding disruption counter-screen | shares compounds with RGS16-Gao | streptavidin beads, fluorescein-biotin binding, flow cytometry | inhibition, % at 10 µM | 1,700 tested, under 10 active;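 active means inhibition above 50%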;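 further: median green fluorescence of gated singlet beads compared with DMSO control wells; 0% = DMSO wells and 100% = complete loss of bead fluorescence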
RGS8-Gao confirm – RGS8-Galphao interaction regulation, single point confirmation; bead-based flow cytometry RGS8-Galphao binding, fluorescence; actives lie on both sides; hit rate 3% among 1,700; shares compounds with RGS16-Gao; binding response (% of control), % at 10 µM; in the data active means binding response below about 72% or above about 130%; inactive means in between;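 further: Galphao activated as GDP AlF4 complex before binding bead RGS8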
RGS7-Gao confirm – confirmation of regulators of human RGS7-Galphao interaction. shares compounds with RGS16-Gao. bead-based flow cytometry RGS7-Galphao binding; actives lie on both sides. response (percent of control binding), % at 10 µM. hit rate 7.8% among 1,700. AID 1837; in the data active means response below about 75% or above about 130%; inactive means in between;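 further: fluorescent Galphao activated with GDP and aluminum fluoride binding bead-coupled RGS7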
RGS16-Gao conf – RGS16-Galphao interaction regulation, single point confirmation; hit rate 4% among 1,700; response (% of control binding), % at 10 µM; bead-based flow cytometry, RGS16-Galphao binding; actives lie on both sides; shares compounds with RGS16-Gao; in the data active means response below about 74% or above about 130%; inactive means in between;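 further: Galphao activated as the GDP aluminium fluoride complex binding bead-coupled RGS16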
RGS4-Gao single – RGS4-Galphao interaction regulation, single point confirmation; shares compounds with RGS16-Gao; RGS4-Galphao binding, multiplexed bead flow cytometry; actives lie on both sides; binding response (% of control), % at 10 µM; hit rate 4% among 1,700; AID 1840; in the data active means binding response below about 74% or above about 130%; inactive means in between
RGS19-Gao conf – RGS19-Galphao interaction regulation, single point confirmation. shares compounds with RGS16-Gao. bead-based flow cytometry RGS19-Galphao binding; actives lie on both sides. response (percent of control binding), % at 10 µM. hit rate 5% among 1,700. AID 1841; in the data active means response below about 50% or above about 160%; inactive means in between;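 further: 100% = no compound control and 0% = blank background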
* = called active by the depositor; [ ] = another dose, or the depositor's remark. Only some compounds are listed: those with a hit (about 0.9% of all), similar ones and a draw of the others. Unless noted, how the calls were made is not given here.

Screening CC(C)CCN1CC(C(=O)NCCC2=CCCCC2)CC1=O (configuration not stated) returned RGS8-Gao reg 104, ABCG2 block 0, RGS16-Gao 103, ABCB1 inh 0, RGS4-Gao reg 101 and RGS7-Gao reg 99.
`CC(C)COc1ccc2[nH]c3c(c2c1)CCCC3=O` gave RGS8-Gao reg 121, ABCG2 block 1, RGS16-Gao 336*[activator], ABCB1 inh 0, RGS4-Gao reg 118, RGS7-Gao reg 103, RGS4-Gao HTS 118*, Biotin-avidin 0, RGS8-Gao confirm 105, RGS7-Gao confirm 105, RGS16-Gao conf 103, RGS4-Gao single 101 and RGS19-Gao conf 97.
`COc1ccc(OCCNS(=O)(=O)c2ccccc2)cc1` gave RGS8-Gao reg 97, ABCG2 block 1, RGS16-Gao 98, ABCB1 inh 0, RGS4-Gao reg 94 and RGS7-Gao reg 96.
O=C(CN1CCc2ccccc2C1)Nc1ccc(Br)cc1 was read as RGS8-Gao reg 146*[activator], ABCG2 block 1, RGS16-Gao 362, ABCB1 inh 1, RGS4-Gao reg 120, RGS7-Gao reg 111, RGS4-Gao HTS 120*, Biotin-avidin 2, RGS8-Gao confirm 100, RGS7-Gao confirm 94, RGS16-Gao conf 100, RGS4-Gao single 99 and RGS19-Gao conf 104.
For Cn1cc(Br)c(C(=O)Nc2ncc(Br)s2)n1 the results were RGS8-Gao reg 14*, ABCG2 block 1, RGS16-Gao 8.7*, ABCB1 inh 0, RGS4-Gao reg 15*, RGS7-Gao reg 12*, Biotin-avidin 1, RGS8-Gao confirm 102, RGS7-Gao confirm 90, RGS16-Gao conf 97, RGS4-Gao single 92 and RGS19-Gao conf 100.
CCn1cc(C(=O)NCCCN2CCN(C)CC2)c(=O)c2cc(S(=O)(=O)N3CCc4ccccc4C3)ccc21 was read as RGS8-Gao reg 120, ABCG2 block 0, RGS16-Gao 151, ABCB1 inh 0, RGS4-Gao reg 107 and RGS7-Gao reg 106.
`Cc1cccc2cc(COC(=O)c3ccccn3)c(=O)[nH]c12` gave RGS8-Gao reg 74, ABCG2 block 1, RGS16-Gao -25*, ABCB1 inh 1, RGS4-Gao reg 69, RGS7-Gao reg 71, RGS4-Gao HTS 69*, Biotin-avidin -1, RGS8-Gao confirm 98, RGS7-Gao confirm 99, RGS16-Gao conf 100, RGS4-Gao single 97 and RGS19-Gao conf 107.
Nc1cccc(CCc2nc3cc4ccccc4cc3[nH]2)c1 was read as RGS8-Gao reg 70, ABCG2 block 3, RGS16-Gao 8.6*, RGS4-Gao reg 89, RGS7-Gao reg 83, RGS4-Gao HTS 89*, Biotin-avidin -1, RGS8-Gao confirm 98, RGS7-Gao confirm 93, RGS16-Gao conf 94, RGS4-Gao single 97 and RGS19-Gao conf 108.
Cc1ccc(C2CCN(C(=S)Nc3cccc(C)c3)C2)cc1 (configuration not stated) was read as RGS8-Gao reg 105, ABCG2 block -3, RGS16-Gao 108, ABCB1 inh -2, RGS4-Gao reg 107 and RGS7-Gao reg 112.
`O=C(N/N=C/c1ccc(N2CCOCC2)cc1)C1CC1` gave RGS8-Gao reg 100, ABCG2 block 0, RGS16-Gao 98, ABCB1 inh 0, RGS4-Gao reg 100 and RGS7-Gao reg 100.
Screening CC(=O)c1ccc(S(=O)(=O)N2Cc3ccccc3CC2C(=O)O)cc1 (configuration not stated) returned RGS8-Gao reg 104, RGS16-Gao 102, RGS4-Gao reg 104 and RGS7-Gao reg inconclusive.
CCCOc1ncnc2c1sc1nc3c(cc12)COC(C)(C)C3 was read as RGS8-Gao reg 102, ABCG2 block 3, RGS16-Gao 105, ABCB1 inh 0, RGS4-Gao reg 104 and RGS7-Gao reg 98.
S=c1[nH]nc(COc2ccccc2)n1Cc1ccccc1 was read as RGS8-Gao reg 50*, ABCG2 block -4, RGS16-Gao 3.7*, ABCB1 inh -1, RGS4-Gao reg 80, RGS7-Gao reg 82, RGS4-Gao HTS 80*, Biotin-avidin 0, RGS8-Gao confirm 82, RGS7-Gao confirm 80, RGS16-Gao conf 76, RGS4-Gao single 82 and RGS19-Gao conf 72.
Screening Cc1ccc(Cn2nnc3c(=O)[nH]c(C4CCCN(S(=O)(=O)c5ccccc5)C4)nc32)cc1 (configuration not stated) returned RGS8-Gao reg 73, ABCG2 block 1, RGS16-Gao -107*, ABCB1 inh 0, RGS4-Gao reg 73, RGS7-Gao reg 80, RGS4-Gao HTS 73*, Biotin-avidin 0, RGS8-Gao confirm 105, RGS7-Gao confirm 99, RGS16-Gao conf 107, RGS4-Gao single 105 and RGS19-Gao conf 109.
`Cc1c(NC(=O)COC(=O)COc2ccc(Nc3ccccc3)cc2)c(=O)n(-c2ccccc2)n1C` gave RGS8-Gao reg 140*[activator], ABCG2 block 2, RGS16-Gao 142, ABCB1 inh 0, RGS4-Gao reg 143, RGS7-Gao reg 155*[activator] and RGS4-Gao HTS 143*.
`CCCCCn1cnc2c(sc3nc4c(cc32)CSC(C)(C)C4)c1=O` gave RGS8-Gao reg 101, ABCG2 block 31, RGS16-Gao 102, ABCB1 inh 1, RGS4-Gao reg 102 and RGS7-Gao reg 104.
